In ChEMBL document CHEMBL4130515, “Identification of Privileged Antichlamydial Natural Products by a Ligand-Based Strategy” (J Nat Prod, 2017):
Counter-ions that a name gives are not always drawn.

Experiment: Cytotoxicity against human HL cells assessed as cell viability at 50 uM after 72 hrs by resazurin dye based fluorescence assay relative to control
Details: HL cells, read-out: Activity
How it was run: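 HL cells grown overnight to confluence, then exposed to compound at 50 μM for 72 h at 37 °C, four parallel replicates. Read-out after 2 h with 20 μM resazurin in PBS, fluorescence at 570/590 nm (ex/em). Viability % is relative to cells in 0.25% DMSO medium. Usnic acid 50 μM as positive control.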

SMILES	viability at 72 h, 50 µM
CC(=O)O[C@H]1C(=O)[C@@]2(C)[C@H]([C@H](OC(=O)c3ccccc3)[C@]3(O)C[C@H](O)C(C)=C1C3(C)C)[C@]1(OC(C)=O)CO[C@@H]1C[C@@H]2O [BACCATIN III]	34.6%
CC(C)[C@@]1(NC(=O)[C@@H]2C[C@@H]3c4cccc5[nH]cc(c45)C[C@H]3N(C)C2)O[C@@]2(O)[C@@H]3CCCN3C(=O)[C@H](Cc3ccccc3)N2C1=O [DIHYDROERGOCRISTINE MESYLATE]	2.7%
CO[C@H]1[C@@H](O)[C@@H](C)O[C@H](O[C@H]2[C@H](Oc3cccc4c(O)c5c(=O)oc6ccc(C)c7c(=O)oc(c34)c5c67)O[C@H](C)[C@H](O)[C@@H]2O)[C@@H]1O [CHARTREUSIN]	4%
CN1CCc2cc3c(c4c2[C@H]1Cc1ccccc1-4)OCO3 [REMERINE HYDROCHLORIDE]	45.2%
O=C(/C=C/c1ccc(O)c(O)c1)OCCc1ccccc1 [CAFFEIC ACID PHENETHYL ESTER]	46%
CC(=O)O[C@H]1[C@H]2O[C@]23[C@@H]2CC[C@@H]4C[C@@H](O)CC[C@]4(C)[C@H]2CC[C@]3(C)[C@H]1c1ccc(=O)oc1 [CINOBUFAGIN]	0.2%
c1cc2c(cc1[C@H]1OC[C@H]3[C@@H]1CO[C@H]3c1ccc3c(c1)OCO3)OCO2 [ASARININ]	57.1%
C[C@]1(C(=O)O)CCC[C@]2(C)c3cc(O)ccc3CC[C@@H]12 [PODOCARIC ACID]	27.9%
C=C1C(=O)[C@]23[C@H](O)[C@H]1CC[C@H]2[C@@]12CO[C@]3(O)[C@@H](O)[C@@H]1C(C)(C)CC[C@@H]2O [ORIDONIN]	0%
O=c1cc(-c2ccccc2)oc2cc(O)ccc12 [7-HYDROXYFLAVONE]	71.1%
CCn1cc(C(=O)O)c(=O)c2ccc(C)nc21 [NALIDIXIC ACID]	15.8%
CN1CCc2cc(O)c(O)cc2C1Cc1ccc(O)c(O)c1 (configuration not stated) [LAUDANOSOLINE HYDROBROMIDE]	72.8%
C[C@@H]1C[C@H]2O[C@@H]2/C=C\C=C\C(=O)Cc2c(Cl)c(O)cc(O)c2C(=O)O1 [RADICICOL]	0.6%
C=CCc1ccc(O)c(-c2ccc(O)c(CC=C)c2)c1 [HONOKIOL]	8.8%
Cc1cc2c(C(C)C)c(O)c(O)c(C=O)c2c(O)c1-c1c(C)cc2c(C(C)C)c(O)c(O)c(C=O)c2c1O [GOSSYPOL]	0.1%
CCOC(=O)Oc1c(OC)cc(C(=O)O[C@H]2C[C@H]3CN4CCc5c([nH]c6cc(OC)ccc56)[C@@H]4C[C@H]3[C@@H](C(=O)OC)[C@@H]2OC)cc1OC	67.6%
C[C@H]1O[C@@H](O[C@H]2[C@@H](O)C[C@H](O[C@H]3[C@@H](O)C[C@H](O[C@H]4CC[C@@]5(C)[C@H](CC[C@@H]6[C@@H]5CC[C@]5(C)[C@@H](C7=CC(=O)OC7)CC[C@]65O)C4)O[C@@H]3C)O[C@@H]2C)C[C@H](O)[C@@H]1O [DIGITOXIN]	0.1%
O=c1cc(-c2ccc(O)cc2)oc2cc(O[C@@H]3O[C@H](CO)[C@@H](O)[C@H](O)[C@H]3O)cc(O)c12 [APIGETRIN]	48.1%
C[C@@H]1C[C@H]2CC[C@H](O2)[C@H](C)C(=O)O[C@@H](C)C[C@@H]2CC[C@@H](O2)[C@@H](C)C(=O)O[C@H](C)C[C@H]2CC[C@H](O2)[C@H](C)C(=O)O[C@@H](C)C[C@@H]2CC[C@@H](O2)[C@@H](C)C(=O)O1	23.7%
C[C@@H]1C/C=C/C=C/C=C/C=C/[C@H](O[C@@H]2O[C@H](C)[C@@H](O)[C@H](N)[C@@H]2O)C[C@@H]2O[C@](O)(C[C@@H](O)C[C@H]3O[C@@H]3/C=C/C(=O)O1)C[C@H](O)[C@H]2C(=O)O [NATAMYCIN]	67.1%
COc1cc2c(cc1OC)[C@@H]1C(=O)c3ccc4c(c3O[C@@H]1CO2)C=CC(C)(C)O4 [DEGUELIN]	21.6%
CC1(C)CC[C@]2(C(=O)O)CC[C@]3(C)C(=CC[C@@H]4[C@@]5(C)CC[C@H](O)C(C)(C)[C@@H]5CC[C@]43C)[C@@H]2C1 [OLEANOLIC_ACID]	36.3%
